# Neddyl block: cullin neddylation inhibition; P61081+Q13564; TR-FRET cullin neddylation, biochemical; calls only at 25 µM; hit rate 0.58% among 360,000; AID 651699; in the data active = inhibition above about 36%
# VIM-2 inh: inhibitors of Pseudomonas aeruginosa VIM-2 metallo-beta-lactamase | hit rate 0.89% among 290,000 | inhibition, % at 5.6 µM | purified VIM-2, nitrocefin hydrolysis, epi-absorbance fluorescence | AID 1527;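 active = inhibition above the mean of all tested compounds plus 3 SD, cutoff set per screening run, cut at about 7.5% in these data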;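 note: red hydrolysis product quenches plate fluorescence so inhibitors raise well fluorescence; 0% = enzyme with DMSO and 100% = DMSO without enzyme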
# procasp7 counter: activates human procaspase-7, counter-screen for procaspase-3 activators; P55210; recombinant procaspase-7, Ac-DEVD-pNA absorbance 405 nm; D23A/D198A/D206A triple mutant, cannot self-cleave; scale: DMSO 0, 5 µM enzyme 100; activation, % at 8.5 µM; hit rate 0.093% among 330,000; AID 463210;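 active = percent activation above the screen-wide mean plus 3 SD, cut at about 25% in these data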
# Target sequence (P55210 whole entry D23A/D198A/D206A): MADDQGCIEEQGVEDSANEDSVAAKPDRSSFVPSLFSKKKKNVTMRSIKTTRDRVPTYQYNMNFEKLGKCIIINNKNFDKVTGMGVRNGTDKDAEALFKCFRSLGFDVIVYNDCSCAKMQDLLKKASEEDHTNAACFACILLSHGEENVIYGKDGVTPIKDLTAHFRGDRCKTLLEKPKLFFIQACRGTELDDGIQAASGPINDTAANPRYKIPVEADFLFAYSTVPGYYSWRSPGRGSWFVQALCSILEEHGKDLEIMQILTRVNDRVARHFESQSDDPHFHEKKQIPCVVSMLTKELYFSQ
#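 Test system: Procaspase-7 triple mutant (PC-7 D3A). Also added: Ac-DEVD-pNA substrate, 400 µM as added. Schedule: 1 h enzyme–compound preincubation and 2 h substrate reaction, both 25 °C. Signal: p-Nitroaniline absorbance at 405 nm, read at 0 and 120 min. Control set: low DMSO alone, high DMSO plus 5 µM PC-7.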
# PolyA inh: inhibitors of polyadenylation in S. cerevisiae | S. cerevisiae SKY197-pL101 polyadenylation reporter, beta-gal luminescence; efflux-impaired pdr1/pdr3 knockout yeast; score 100 = 6 SD above DMSO | activity score, % at 12 µM | hit rate 0.02% among 300,000 | AID 1875;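 active = lowest replicate activity score at least 50, where 100 means six control SD above control mean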;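 note: yeast exposed to compound for 9 h at 30 °C; higher score means more reporter readthrough which indicates perturbed polyadenylation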
# procasp3 activ: activators of human procaspase-3; P42574; recombinant procaspase-3 D3A, Ac-DEVD-pNA absorbance 405 nm; activation, % at 8.5 µM; hit rate 0.11% among 330,000; AID 463141;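 active = activation above the mean of all tested compounds plus 3 SD, cut at about 21% in these data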;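 note: 0% = DMSO alone and 100% = DMSO wells spiked with extra 5 µM PC-3 D3A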
# Target sequence (P42574 whole entry D9A/D28A/D175A): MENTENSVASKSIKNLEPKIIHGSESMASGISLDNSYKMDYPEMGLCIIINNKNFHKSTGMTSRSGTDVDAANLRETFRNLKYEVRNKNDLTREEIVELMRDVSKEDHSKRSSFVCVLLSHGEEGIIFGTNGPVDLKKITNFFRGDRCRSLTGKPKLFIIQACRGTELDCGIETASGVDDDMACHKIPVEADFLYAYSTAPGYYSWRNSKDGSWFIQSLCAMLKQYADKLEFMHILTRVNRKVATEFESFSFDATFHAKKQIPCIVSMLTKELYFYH
#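 Assay system: Procaspase-3 D3A mutant, all three cleavage aspartates alanine. Buffer or medium: Zinc-free HEPES saline buffer with Triton X-100. Times: 1 h compound preincubation, 2 h substrate hydrolysis at 25 °C. Measured by: 405 nm absorbance of p-nitroaniline, reads at 0 and 120 min. Read-out basis: percent activation relative to control range. Replicates: singlicate.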
# IMP-1 inh: blocks Pseudomonas aeruginosa IMP-1 metallo-beta-lactamase; AID 1556; purified IMP-1, nitrocefin hydrolysis, epi-absorbance fluorescence; inhibition, % at 5.6 µM; hit rate 0.45% among 290,000;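 active = inhibition above the mean plus 3 SD of all compounds in the same screening run, cut at about 4.5% in these data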;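 note: 0% = IMP-1 with DMSO and 100% = DMSO wells lacking enzyme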
#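 Material – recombinant IMP-1 enzyme, purified · Amount – IMP-1 0.2 nM before substrate addition · Medium – HEPES buffer pH 7.1 with ZnSO4 and Brij 35 · Timing – 25 °C, 15 min preincubation, 25 min reaction · Measured by – plate fluorescence quenching by hydrolysis product, ex 480/em 530 nm · Read-out – percent enzyme inhibition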
# * = called active by the depositor; i = inactive; ? = inconclusive; · = not tested or not shown; + = active, no number. An excerpt weighted towards active compounds, which were near 1.7% of everything screened.
SMILES,Neddyl block,VIM-2 inh,procasp7 counter,PolyA inh,procasp3 activ,IMP-1 inh
Cc1sc2c(c1C)C(O)=C(C(=O)Nc1ccccc1)S(=O)(=O)N2C,i,0.2,5.6,-1.7,0.9,4.6*
CCOc1cc(/C=C(\CC(=O)O)c2nc3ccccc3s2)ccc1OC,i,1.2,6.8,7.0,4.3,-1.0
Cc1nn(CC(=O)N2CCN(C)CC2)c(=O)c2c1sc1ccccc12,i,10.9*,3.7,5.3,6.7,-4.4
COC(=O)CSc1ccc2nnc(-c3ccc(F)cc3)n2n1,·,0.6,1.9,-3.0,5.8,-2.1
Cc1csc(SCC(=O)Nc2cccc3nsnc23)n1,+,-1.4,-17.4,·,-5.4,-5.1
O=C(CCN1C(=O)S/C(=C\c2ccccc2)C1=O)Nc1ccc(O)cc1C(=O)O,i,1.1,6.8,3.1,6.8,-0.5
COc1cccc(N2CCN(c3ncnc4c3[nH]c3ccccc34)CC2C)c1 (stereo unspecified),·,-4.8,6.6,-12.0,-7.1,-3.3
COc1ccccc1N=c1oc2cc(O)ccc2cc1C(=O)NCC1CCCO1 (stereo unspecified),·,-2.4,-20.3,24.9,-20.1,-3.4
COc1ccccc1Oc1coc2cc(O)ccc2c1=O,·,-0.9,9.6,19.8,-2.1,-2.1
CCC1=C2CC[C@H]3C(=O)N(c4ccccc4)C(=O)[C@H]3[C@H]2[C@@]2(C)C(=NCC(=O)OC)OC(=O)N2C1=O,i,·,12.3,·,5.8,·
O=C(CC(=O)Nc1cccc(F)c1)Nc1cccc(F)c1,i,-2.7,4.7,?,-4.8,-3.1
CCOC(=O)c1cnc2c(C)cc(C)cc2c1NCCCN1CCOCC1,i,9.6*,·,23.0,·,0.3
CC1CCN(CCCNC(=O)c2ccc3c(Cl)c4c(nc3c2)CCCC4)CC1,i,11.2*,-0.1,1.6,-5.2,-0.7
CCCCCN(C(=O)NC(=O)Nc1ccc(C)cc1C)S(C)(=O)=O,i,-2.7,1.1,5.4,-4.8,-4.2
COc1nnc(-c2ccc(C)c(S(N)(=O)=O)c2)c2ccccc12,i,-0.2,11.0,-0.8,2.3,-3.2
COC(=O)[C@H](CCSC)NC(=O)Nc1cccc(Br)c1,i,-3.9,-11.9,31.9,2.0,-2.8
CCc1nn(CC(=O)NCCCN(C)Cc2ccccc2)c(=O)c2cc3sc(C)cc3n12,i,9.0*,14.0,-0.2,-0.1,-1.2
Cc1ccc(C(=O)COC(=O)CCC(=O)Nc2cc(Cl)ccc2Cl)cc1[N+](=O)[O-],i,0.3,4.0,-5.0,2.0,-2.0
CC12CCC(=O)N1C(C(=O)Nc1nc3c(F)cc(F)cc3s1)CS2 (stereo unspecified),i,-4.0,-3.9,36.3,-2.9,10.6*
CC(C)OC(=O)c1c(NC(=O)c2ccco2)sc2c1CCCCC2,·,-1.4,-5.2,5.8,-1.4,0.0
CCC1(N(C(C)=O)c2ccc(OC)cc2)C(=O)c2ccccc2C1=O,i,-0.3,2.1,2.6,-5.9,21.1*
O=C(NN1C(=O)C2C(c3ccccc3)C=CC(c3ccccc3)C2C1=O)c1cccc(Br)c1 (stereo unspecified),i,2.8,0.1,-10.4,3.9,21.3*
Cc1cc(=O)oc2c3c(cc(OCC(=O)N[C@@H](C)C(=O)O)c12)OC(C)(C)CC3,·,8.5*,·,-13.8,·,-3.8
COC(=O)C1=C(C)N(Cc2ccccc2)C(=O)N[C@H]1c1cccc(F)c1,i,·,-3.8,-1.2,-0.3,·
CCOc1ccc2nc(C)cc(Nc3ccc(N4CCOCC4)cc3)c2c1,·,7.4,-3.1,-23.5,6.5,-3.4
SMILES,Neddyl block,VIM-2 inh,procasp7 counter,PolyA inh,procasp3 activ,IMP-1 inh
O=C(N/N=C/c1ccccc1F)c1cc2c(ccc3ccccc32)o1,·,-1.3,4.3,-5.5,2.1,5.0*
Cn1nc(-c2ccc(C(=O)N3CCN(Cc4ccccc4)CC3)cc2)c2ccccc2c1=O,i,10.9*,10.4,-4.2,7.2,-2.9
COc1ccc(C2C(C#N)=C(C)NC3=C2C(=O)CC(C)(C)C3)cc1 (stereo unspecified),+,-0.3,-3.9,0.8,-1.2,-2.3
CCCN(CCC)CCCNC(=O)c1ccc2c(Cl)c3c(nc2c1)CCC3,i,9.6*,0.4,12.3,0.1,-3.4
Cc1cccc(NC(=O)CN2C(=O)S/C(=C\c3ccccn3)C2=O)c1,i,-3.6,2.4,-0.2,5.6,-2.2
Cc1c(C)c2ccc(OCC(=O)NC3CCN(Cc4ccccc4)CC3)cc2oc1=O,·,12.0*,0.4,11.5,6.4,-3.2
CCN(CC(=O)NCc1ccc(F)cc1)CC(=O)Nc1ccc(Br)cc1F,i,·,-5.2,·,3.6,·
CC(C)n1nnnc1SCC(=O)c1c(N)n(C2CC2)c(=O)[nH]c1=O,i,·,-7.2,·,-6.6,·
COc1ccc(Oc2coc3cc(O)ccc3c2=O)cc1,·,-1.4,·,1.7,·,24.8*
Cc1ccccc1C(NC(=O)C1CCN(Cc2ccc(Oc3ccccc3)cc2)CC1)c1ccsc1 (stereo unspecified),i,·,·,·,·,·
CC(C)n1c(-c2ccccc2F)n[nH]c1=S,i,6.1,-7.9,7.9,-9.7,5.0*
O=C(O)CC(C(=O)O)N1C(=O)/C(=C/c2ccc(-c3nc4ccccc4s3)o2)SC1=S (stereo unspecified),i,-1.4,-19.2,0.7,-14.2,5.6*
COc1cccc(C2C(C#N)=C(C)NC3=C2C(=O)CC(C)(C)C3)c1 (stereo unspecified),·,-3.6,-3.5,-19.2,-3.0,-2.7
CCOC(=O)c1cnc2cc3c(cn2c1=O)CCCC3,+,-0.6,4.7,4.9,0.6,-2.3
CCCCC(=O)NC(=S)Nc1cccc(C(=O)O)c1,i,-4.3,-3.5,-0.3,-3.5,-2.9
Cc1nn(CCCC(=O)NCCCN2CCN(C)CC2)c(=O)c2c1sc1ccccc12,i,11.5*,-7.7,-9.0,5.1,-1.6
CCOCC(=O)Nc1nnc(Cc2ccc(OC)c(OC)c2)s1,i,-4.0,-20.2,-6.2,-8.7,-4.4
O=C(Nc1ccc(-c2cn3ccccc3n2)cc1)c1cccs1,·,-4.0,1.7,-30.2,2.8,6.4*
O=C(O)c1cccc(NC(=S)N/N=C/c2ccccn2)c1,i,-0.6,-19.3,2.7,-4.8,-3.8
CC(=O)c1ccc(-n2c(C)c(C(C)=O)c3cc(O)ccc32)cc1,i,10.1*,3.4,-4.2,5.9,-1.5
CCOC(=O)N1CCN(C(=O)CS(=O)(=O)Cc2nc(-c3ccccc3C)oc2C)CC1,i,-3.6,1.8,17.5,3.9,1.3
COc1ccc(NC(=O)Cn2nnc(C(=O)Nc3ccc(F)c(Cl)c3)c2N)cc1,i,1.1,2.7,25.9,0.0,8.1*
O=C(NN1C(=O)C2C(c3ccccc3)C=CC(c3ccccc3)C2C1=O)c1ccccc1 (stereo unspecified),i,1.9,12.2,-0.5,0.1,34.2*
Cc1ccc(-c2cc(C(=O)NCCCN3CCOCC3)c3ccccc3n2)cc1,+,·,3.3,9.2,-3.6,·

# Compound activity: PubChem, several laboratories
